The source made the active and inactive calls. The calls are words filed in the database; no cut-off is given here.
What was measured:
Human alphaherpesvirus 2 = assay: Antiviral activity against HSV2 G infected in HEL cells assessed as inhibition of virus-induced cytopathicity; format: functional, organism-based; settings: strain G
In short: (§1)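 Confluent cell monolayers in 96-well plates were inoculated with 100 CCID50 of virus. After 1 h adsorption, residual virus was removed. Cultures were then incubated with test compound at varying concentrations (200, 40, 8... µM). Viral cytopathicity was scored once it reached completion in untreated infected controls. Host cells: HEL for HSV-1 KOS and HSV-2 G; Vero for the Vero lines; HeLa for the HeLa lines.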

[1] = Cytotoxicity against human WI38 cells after 72 hrs by MTT assay; format: cell-based; settings: WI-38, 72 h
In short: (§2)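 Adherent cells were plated at 3000–6000 cells/well on day 0, according to doubling time. Compound was added as five 10-fold dilutions (1 × 10⁻⁸–1 × 10⁻⁴ M), with DMSO ≤0.1%, and incubated 72 h. Read-out was MTT absorbance converted to percentage growth versus untreated wells on the same plate. IC50 was obtained by linear regression between bracketing concentrations; the highest concentration was reported as ">" if not reached. Quadruplicates, three experiments.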

[2] = system: Vesicular stomatitis virus; assay: Antiviral activity against Vesicular stomatitis virus infected in human HeLa cells assessed as inhibition of virus-induced cytopathicity; format: functional, organism-based
In short: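 Confluent HeLa cultures were infected with 100 CCID50 of virus. Unadsorbed virus was removed after 1 h, and compound was added at serial concentrations (200, 40, 8…). Viral cytopathic effect was read when untreated virus-infected control wells reached full cytopathicity.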

Vaccinia virus = assay: Antiviral activity against Vaccinia virus infected in HEL cells assessed as inhibition of virus-induced cytopathicity; format: functional, organism-based; settings: Orthopoxvirus vaccinia
[3] = system: Mammalian orthoreovirus 1; assay: Antiviral activity against Reovirus 1 infected in Vero cells assessed as inhibition of virus-induced cytopathicity; format: functional, organism-based; in short: as §1
Sindbis virus = assay: Antiviral activity against Sindbis virus infected in Vero cells assessed as inhibition of virus-induced cytopathicity; format: functional, organism-based; in short: as §1
Coxsackievirus B4 [4] = assay: Antiviral activity against Coxsackievirus B4 infected in Vero cells assessed as inhibition of virus-induced cytopathicity; format: functional, organism-based; in short: as §1
HeLa [5] = assay: Cytotoxicity against human HeLa cells assessed as cell viability after 3 days by coulter counting; format: cell-based; settings: 72 h
Influenza B virus = assay: Antiviral activity against influenza B virus infected in MDCK cells assessed as inhibition of virus-induced cytopathicity; format: functional, organism-based
In short: (§3)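 MDCK cells, nearly confluent in microtiter plates, were infected with 100 CCID50 per well. After 1 h adsorption, the inoculum was washed off. Cells were incubated with graded compound concentrations (200, 40, 8…). Cytopathicity was recorded at completion in untreated infected controls.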

Punta Toro virus = assay: Antiviral activity against Punta Toro virus infected in Vero cells assessed as inhibition of virus-induced cytopathicity; format: functional, organism-based; in short: as §1
MIA PaCa-2 = assay: Cytotoxicity against human MIAPaCa2 cells after 72 hrs by MTT assay; format: functional, cell-based; settings: MIA PaCa-2, 72 h; in short: as §2
HEp-2 = assay: Cytotoxicity against human Hep2 cells after 72 hrs by MTT assay; format: functional, cell-based; settings: HEp-2, 72 h; in short: as §2
MCF7 = assay: Cytotoxicity against human MCF7 cells after 72 hrs by MTT assay; format: functional, cell-based; settings: MCF7, 72 h; in short: as §2
SW-620 = assay: Cytotoxicity against human SW620 cells after 72 hrs by MTT assay; format: functional, cell-based; settings: SW-620, 72 h; in short: as §2
Coxsackievirus B4 [6] = assay: Antiviral activity against Coxsackievirus B4 infected in human HeLa cells assessed as inhibition of virus-induced cytopathicity; format: functional, organism-based; in short: as §1
Influenza A virus = assay: Antiviral activity against influenza A virus H1N1; H3N2 infected in MDCK cells assessed as inhibition of virus-induced cytopathicity; format: functional, organism-based; in short: as §3
HeLa [7] = assay: Cytotoxicity against human HeLa cells after 72 hrs by MTT assay; format: functional, cell-based; in short: as §2
MDCK = assay: Cytotoxicity against MDCK cells assessed as cell viability after 3 days by coulter counting; format: cell-based, Canis lupus familiaris; settings: dog, 72 h
Human alphaherpesvirus 1 = assay: Antiviral activity against HSV1 KOS infected in HEL cells assessed as inhibition of virus-induced cytopathicity; format: functional, organism-based; in short: as §1
[8] = system: Vesicular stomatitis virus; assay: Antiviral activity against Vesicular stomatitis virus infected in HEL cells assessed as inhibition of virus-induced cytopathicity; format: functional, organism-based
[9] = system: Respiratory syncytial virus; assay: Antiviral activity against Respiratory syncytial virus infected in human HeLa cells assessed as inhibition of virus-induced cytopathicity; format: functional, organism-based; in short: as §1
Human respirovirus 3 = assay: Antiviral activity against Parainfluenza 3 infected in Vero cells assessed as inhibition of virus-induced cytopathicity; format: functional, organism-based; in short: as §1
HEL = assay: Cytotoxicity against HEL cells assessed as cell viability after 3 days by coulter counting; format: cell-based; settings: human, 72 h
In short: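 HEL cells were seeded at 5 × 10³ cells/well and allowed to proliferate 24 h. Medium with test compound at different concentrations was then added, and cells were incubated 3 days at 37 °C. Cell number was counted by Coulter counter. CC50 (50% reduction in cell number versus untreated controls) was read from plots of cell number (% of control) against concentration.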

Vero = assay: Cytotoxicity against african green monkey Vero cells assessed as cell viability after 3 days by coulter counting; format: cell-based; settings: chlorocebus sabaeus, 72 h
SK-BR-3 = assay: Cytotoxicity against human SK-BR-3 cells after 72 hrs by MTT assay; format: functional, cell-based; settings: SK-BR-3, 72 h; in short: as §2

**Q.** What does the source list for `O=C(NC/C=C\Cn1ccc(=O)[nH]c1=O)c1ccccc1`?
**A.** inhibition (Human alphaherpesvirus 2): inactive; IC50 [1]: 6.6 µM; inhibition [2]: inactive; inhibition (Vaccinia virus): inactive; inhibition [3]: inactive; inhibition (Sindbis virus): inactive; inhibition (Coxsackievirus B4 [4]): inactive; Activity (HeLa [5]): Non-toxic; inhibition (Influenza B virus): inactive; inhibition (Punta Toro virus): inactive; IC50 (MIA PaCa-2): > 100 µM; IC50 (HEp-2): > 100 µM; IC50 (MCF7): > 100 µM; IC50 (SW-620): > 100 µM; inhibition (Coxsackievirus B4 [6]): inactive; inhibition (Influenza A virus): inactive; IC50 (HeLa [7]): 4.9 µM; Activity (MDCK): Non-toxic; inhibition (Human alphaherpesvirus 1): inactive; inhibition [8]: inactive; inhibition [9]: inactive; inhibition (Human respirovirus 3): inactive; Activity (HEL): Non-toxic; Activity (Vero): Non-toxic; IC50 (SK-BR-3): > 100 µM

**Q.** Which inhibition (Human alphaherpesvirus 2) does the source give for `Nc1nc(=O)n(C/C=C\CNC(=O)c2ccccc2)cc1F` here?
**A.** inactive

**Q.** What about the IC50 [1] of the same compound?
**A.** 50.2 µM

**Q.** What about the inhibition [2] of the same compound?
**A.** inactive

**Q.** What about the inhibition (Vaccinia virus) of the same compound?
**A.** inactive

**Q.** And the inhibition [3]?
**A.** inactive

**Q.** And the inhibition (Sindbis virus)?
**A.** inactive

**Q.** And the inhibition (Coxsackievirus B4 [4])?
**A.** inactive

**Q.** And the Activity (HeLa [5])?
**A.** Non-toxic

**Q.** And the inhibition (Influenza B virus)?
**A.** inactive

**Q.** And the inhibition (Punta Toro virus)?
**A.** inactive

**Q.** What about the IC50 (MIA PaCa-2) of the same compound?
**A.** > 100 µM

**Q.** And the IC50 (HEp-2)?
**A.** > 100 µM

**Q.** What about the IC50 (MCF7) of the same compound?
**A.** 34.4 µM

**Q.** What about the IC50 (SW-620) of the same compound?
**A.** > 100 µM

**Q.** What about the inhibition (Coxsackievirus B4 [6]) of the same compound?
**A.** inactive

**Q.** And the inhibition (Influenza A virus)?
**A.** inactive

**Q.** What about the IC50 (HeLa [7]) of the same compound?
**A.** 71.9 µM

**Q.** What about the Activity (MDCK) of the same compound?
**A.** Non-toxic

**Q.** And the inhibition (Human alphaherpesvirus 1)?
**A.** inactive

**Q.** What about the inhibition [8] of the same compound?
**A.** inactive

**Q.** What about the inhibition [9] of the same compound?
**A.** inactive

**Q.** What about the inhibition (Human respirovirus 3) of the same compound?
**A.** inactive

**Q.** And the Activity (HEL)?
**A.** Non-toxic

**Q.** What about the Activity (Vero) of the same compound?
**A.** Non-toxic

**Q.** And the IC50 (SK-BR-3)?
**A.** > 100 µM

**Q.** Which inhibition (Human alphaherpesvirus 2) does the source give for `O=C(NC/C=C\Cn1cc(C(F)(F)F)c(=O)[nH]c1=O)c1ccccc1` here?
**A.** inactive

**Q.** What about the IC50 [1] of the same compound?
**A.** > 100 µM

**Q.** And the inhibition [2]?
**A.** inactive

**Q.** And the inhibition (Vaccinia virus)?
**A.** inactive

**Q.** And the inhibition [3]?
**A.** inactive

**Q.** And the inhibition (Sindbis virus)?
**A.** inactive

**Q.** What about the inhibition (Coxsackievirus B4 [4]) of the same compound?
**A.** inactive

**Q.** And the Activity (HeLa [5])?
**A.** Non-toxic

**Q.** What about the inhibition (Influenza B virus) of the same compound?
**A.** inactive

**Q.** What about the inhibition (Punta Toro virus) of the same compound?
**A.** inactive

**Q.** What about the IC50 (MIA PaCa-2) of the same compound?
**A.** > 100 µM

**Q.** What about the IC50 (HEp-2) of the same compound?
**A.** > 100 µM

**Q.** What about the IC50 (MCF7) of the same compound?
**A.** > 100 µM

**Q.** And the IC50 (SW-620)?
**A.** > 100 µM

**Q.** What about the inhibition (Coxsackievirus B4 [6]) of the same compound?
**A.** inactive

**Q.** What about the inhibition (Influenza A virus) of the same compound?
**A.** inactive

**Q.** And the IC50 (HeLa [7])?
**A.** > 100 µM

**Q.** What about the Activity (MDCK) of the same compound?
**A.** Non-toxic

**Q.** And the inhibition (Human alphaherpesvirus 1)?
**A.** inactive

**Q.** What about the inhibition [8] of the same compound?
**A.** inactive

**Q.** And the inhibition [9]?
**A.** inactive

**Q.** And the inhibition (Human respirovirus 3)?
**A.** inactive

**Q.** And the Activity (HEL)?
**A.** Non-toxic

**Q.** What about the Activity (Vero) of the same compound?
**A.** Non-toxic

**Q.** What about the IC50 (SK-BR-3) of the same compound?
**A.** > 100 µM

— ChEMBL document CHEMBL1221337, “The unsaturated acyclic nucleoside analogues bearing a sterically constrained (Z)-4'-benzamido-2'-butenyl moiety: Synthesis, X-ray crystal structure study, cytostatic and antiviral activity evaluations” (Bioorg Med Chem, 2010)
